The results in this text go back to ChEMBL document CHEMBL1143818, “Prevention of brain injury by the nonbacteriolytic antibiotic daptomycin in experimental pneumococcal meningitis” (2007).

For assay [1], the system named is Streptococcus pneumoniae. The assay can be described thus: Antimicrobial activity against Streptococcus pneumoniae infected Wistar rat CSF assessed as decrease in bacterial titer at 50 mg/kg, sc after 2 hrs. The format is functional. The following applies: route subcutaneous. Summed up:
(§1)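 Eleven-day-old Wistar rats infected intracisternally with 1.3 × 104 ± 0.5 × 10^4 CFU of S. pneumoniae serotype 3 clinical isolate in 10 μl saline. Single s.c. antibiotic dose started 18 h post-infection. CSF taken by cisterna magna puncture before therapy and at 20 h and 24 h post-infection. CFU counted by plating serial dilutions of 10 μl CSF on blood agar (detection limit 10^3 CFU/ml).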

Assay [2] concerns Streptococcus pneumoniae. As to the kind of experiment: Antibacterial activity against Streptococcus pneumoniae serotype 3. It is filed as functional. Summed up: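 MIC by gradient-strip diffusion (Etest) on blood agar plates inoculated with the study's serotype 3 clinical isolate, run per manufacturer's recommendations. Reference strain ATCC 49619 was tested in parallel. Result read as MIC in mg/liter.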

For assay [3], the system named is Streptococcus pneumoniae. The assay can be described thus: Antibacterial activity against Streptococcus pneumoniae ATCC 49619. The format is functional. Summed up: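 MIC by antibiotic gradient strip (Etest) on blood agar plates inoculated with the strain, per manufacturer's recommendations; reference strain tested in parallel with the serotype 3 clinical isolate.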

Assay [4] has as its system Rattus norvegicus. As to the kind of experiment: Effect on TNFalpha level in Streptococcus pneumoniae infected Wistar rat CSF at 50 mg/kg, sc after 2 to 6 hrs y ELISA. The format is functional. The following applies: route subcutaneous. Summed up:
(§2)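 Infant Wistar rats (11 days old) infected intracisternally with S. pneumoniae serotype 3 (1.3 × 104 ± 0.5 × 10^4 CFU). Single s.c. antibiotic dose given 18 h post-infection. CSF sampled by intracisternal puncture 2 and 6 h after dosing and at 24 h post-infection. Samples spun 5 min at 13,000 rpm, 4°C to remove bacteria and leukocytes, diluted 20-fold, then assayed for rat TNF-α by ELISA (detection limit <5 pg/ml).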
For orientation: In an ELISA, binding on a coated surface is turned into a signal by an enzyme label.

In assay [5] the test system is Rattus norvegicus. As to the kind of experiment: Decrease in TNFalpha level in Streptococcus pneumoniae infected Wistar rat CSF at 50 mg/kg, sc after 24 hrs by ELISA. The following applies: route subcutaneous. It is filed as functional. Summed up: as §2
Assay [6] concerns Streptococcus pneumoniae. As to the kind of experiment: Effect on Streptococcus pneumoniae infection induced elevation of MMP9 level in Wistar rat CSF assessed as MMP-9/MMP-2 index at 50 mg/kg, sc after 20 hrs by gel zymography. The format is functional. The following applies: route subcutaneous. Summed up:
(§3)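 Intracisternally infected 11-day-old Wistar rats (S. pneumoniae serotype 3) dosed s.c. from 18 h. CSF sampled at 20, 24 or 40 h post-infection. 3 μl CSF run on nonreducing 10% SDS-PAGE containing 1% gelatin. Gels washed 1 h in 2.5% Triton X-100, incubated 18 h at 37°C (50 mM NaCl, 10 mM CaCl2, 50 mM Tris, pH 7.6), Coomassie stained. Lysis zones at 92 and 72 kDa measured by densitometry and reported as MMP-9/MMP-2 ratio. Uninfected saline-injected rats served as controls.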

Assay [7] has as its system Streptococcus pneumoniae. The assay can be described thus: Effect on Streptococcus pneumoniae infection induced elevation of MMP9 level in Wistar rat CSF assessed as MMP-9/MMP-2 index at 50 mg/kg, sc after 24 hrs by gel zymography. It is filed as functional. The following applies: route subcutaneous. Summed up: as §3
For assay [8], the system named is Streptococcus pneumoniae. The assay can be described thus: Effect on Streptococcus pneumoniae infection induced elevation of MMP9 level in Wistar rat CSF assessed as MMP-9/MMP-2 index at 50 mg/kg, sc after 40 hrs by gel zymography. The following applies: route subcutaneous. It is filed as functional. Summed up:
as §3

Assay [9] concerns Streptococcus pneumoniae. The assay can be described thus: Effect on Streptococcus pneumoniae infection induced brain injury in Wistar rat hippocampal dentate gyrus assessed as number of apoptotic cells at 50 mg/kg, sc after 24 hrs. It is filed as functional. The following applies: route subcutaneous. Summed up: (§4)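 Following intracisternal pneumococcal infection and s.c. dosing from 18 h, brains were taken at 20, 24 or 40 h after PFA perfusion. Cells with fragmented bodies or condensed nuclei were counted blind in three ×400 fields in each of the four dentate gyrus blades. Counts averaged over twelve coronal sections per animal. Uninfected rats served as controls.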

Assay [10] deals with Streptococcus pneumoniae. As to the kind of experiment: Effect on Streptococcus pneumoniae infection induced brain injury in Wistar rat hippocampal dentate gyrus assessed as number of apoptotic cells at 50 mg/kg, sc after 40 hrs. It is filed as functional. The following applies: route subcutaneous. Summed up:
as §4

The test system of assay [11] is Streptococcus pneumoniae. As to the kind of experiment: Antimicrobial activity against Streptococcus pneumoniae infected Wistar rat CSF assessed as decrease in bacterial titer at 50 mg/kg, sc after 6 hrs. It is filed as functional, organism-based. Also on record: dose 50 mg/kg. Summed up: as §1
The subject of assay [12] is Streptococcus pneumoniae. The assay can be described thus: Effect on Streptococcus pneumoniae infection induced brain injury in Wistar rat hippocampal dentate gyrus assessed as number of apoptotic cells at 50 mg/kg, sc after 20 hrs. The following applies: route subcutaneous. It is filed as functional. Summed up: as §4
Assay [13] concerns Rattus norvegicus. The assay can be described thus: Effect on TNFalpha level in Streptococcus pneumoniae infected Wistar rat CSF at 100 mg/kg, sc after 2 to 6 hrs y ELISA. It is filed as functional. The following applies: route subcutaneous. Summed up: as §2
In assay [14] the test system is Rattus norvegicus. As to the kind of experiment: Decrease on TNFalpha level in Streptococcus pneumoniae infected Wistar rat CSF at 100 mg/kg, sc after 24 hrs by ELISA. It is filed as functional. The following applies: route subcutaneous. Summed up: as §2
Assay [15] deals with Streptococcus pneumoniae. As to the kind of experiment: Antimicrobial activity against Streptococcus pneumoniae infected Wistar rat CSF assessed as decrease in bacterial titer at 100 mg/kg, sc after 2 hrs. The format is functional. The following applies: route subcutaneous. Summed up: as §1

Values after ≈ are worked out from the molar mass of the structure shown. Active and inactive are the calls of the source. The rule behind the calls is not given here.

Take `CCCCCCCCCC(=O)N[C@@H](Cc1c[nH]c2ccccc12)C(=O)N[C@H](CC(N)=O)C(=O)N[C@@H](CC(=O)O)C(=O)N[C@@H]1C(=O)NCC(=O)N[C@@H](CCCN)C(=O)N[C@@H](CC(=O)O)C(=O)N[C@H](C)C(=O)N[C@@H](CC(=O)O)C(=O)NCC(=O)N[C@H](CO)C(=O)N[C@@H]([C@H](C)CC(=O)O)C(=O)N[C@@H](CC(=O)c2ccccc2N)C(=O)O[C@@H]1C`: in [1], the Log10 cfu is recorded as 3.6 /ml. Moreover, the MIC in [2] worked out at 0.25 µg/mL (≈ 0.154 µM); in assay [3] it was 0.38 µg/mL (≈ 0.234 µM). Moreover, the Activity in assay [4] was 3059 pg/mL; in [5], 352 pg/mL; in [9] it was 14.9%; in [10], 6.1%; in assay [12] it was 5.5%. Also, the Ratio in assay [6] is 1.6; in assay [7] it was 1.2; in [8] it was 0.6. In addition, the outcome in assay [11] was Active.

Regarding `CO/N=C(\C(=O)N[C@@H]1C(=O)N2C(C(=O)O)=C(CSc3nc(=O)c(O)nn3C)CS[C@H]12)c1csc(N)n1` [CEFTRIAXONE], the MIC in assay [2] came to 0.023 µg/mL (≈ 0.0415 µM); in [3], 0.094 µg/mL (≈ 0.169 µM). Besides, the Activity came out at 4578 pg/mL in assay [13] and 249 pg/mL in assay [14]. Also, the Log10 cfu in [15] was 6.3 /ml.

Broadly, the MIC is the least concentration at which growth counts as inhibited. Low readings indicate greater potency, high ones weaker potency.
